The test system of experiment [1] is 1A9. The experiment in a line: Cytotoxicity against human 1A9 cells after 72 hrs by SRB assay. In kind it is functional. Particulars: 1A9, 72 h, read-out: ED50 (the source's name). The method in brief: (§1)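 Stock cultures kept in RPMI-1640 with 25 mM HEPES, 0.2% (w/v) NaHCO3, 10% (v/v) FBS and 100 µg/mL kanamycin at 37 °C, 5% CO2. Trypsinized cells seeded at 2500-10 000 per well and exposed 72 h at 37 °C to graded concentrations from DMSO stocks (final DMSO ≤2% v/v). Cells fixed with cold 50% TCA, stained with 0.4% SRB, A562 read. ED50 interpolated from dose-response, triplicate.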

In experiment [2] the test system is HCT-8. The experiment can be described thus: Cytotoxicity against human HCT8 cells after 72 hrs by SRB assay. It counts as functional. To be noted: HCT-8, 72 h, read-out: ED50 (the source's name). The method in brief:
as §1
(In general: Sulforhodamine B stains cellular protein and so reports cell mass.)

Experiment [3] deals with SK-MEL. The experiment in a line: Cytotoxicity against human SK-MEL cells after 72 hrs by SRB assay. It counts as functional. Particulars: read-out: ED50 (the source's name). The method in brief:
as §1

For experiment [4], the system named is MCF7. The experiment in a line: Cytotoxicity against human MCF7 cells after 72 hrs by SRB assay. In kind it is functional. To be noted: MCF7, 72 h, read-out: ED50 (the source's name). In outline: as §1
Experiment [5] deals with HTC. The experiment can be described thus: Cytostatic activity against rat HTC cells at 66 ug/ml. In kind it is functional, cell-based.
Experiment [6] in a line: Cytotoxicity against human CAKI cells after 72 hrs by SRB assay. It counts as functional. Particulars: read-out: ED50 (the source's name). In outline:
as §1

For experiment [7], the system named is HTC. The experiment in a line: Cytostatic activity against rat HTC cells at 33 ug/ml. It counts as functional, cell-based.
Experiment [8] has as its system HTC. The experiment can be described thus: Cytostatic activity against rat HTC cells at 33 ug/ml under direct photoirradiation. It counts as functional, cell-based.
Experiment [9] concerns KB. The experiment in a line: Cytotoxicity against human KB cells after 72 hrs by SRB assay. It counts as functional. Particulars: read-out: ED50 (the source's name). In outline: as §1
Experiment [10] deals with A549. The experiment in a line: Cytotoxicity against human A549 cells after 72 hrs by SRB assay. It counts as functional. Particulars: A549, 72 h, read-out: ED50 (the source's name). The method in brief: as §1
For experiment [11], the system named is HTC. The experiment can be described thus: Cytostatic activity against rat HTC cells at 66 ug/ml under direct photoirradiation. It counts as functional, cell-based.
In experiment [12] the test system is KB. The experiment can be described thus: Selectivity for human KB-7d cells to human KB cells. It counts as functional.
Experiment [13] concerns KB. The experiment can be described thus: Selectivity for human KB-CPT cells to human KB cells. In kind it is functional.
The subject of experiment [14] is KB. The experiment in a line: Selectivity for human KB-VCR cells to human KB cells. It counts as functional.

This note sets out measurements from ChEMBL document CHEMBL1155723, “Cytotoxic pheophorbide-related compounds from Clerodendrum calamitosum and C. cyrtophyllum” (2001).

In brackets after ≈: the same amount, converted by molar mass. Activity calls are given as the source filed them. The calls are words filed in the database; no cut-off is given here.

Consider `C=Cc1c(C)c2cc3nc(c(C(=O)C(=O)OC)c4[nH]c(cc5nc(cc1[nH]2)C(C)=C5CC)c(C)c4C(=O)OC)[C@@H](CCC(=O)OC)[C@@H]3C`, for which the EC50 worked out at 0.2 mg/L (≈ 0.306 µM) in experiment [1]; 0.79 mg/L (≈ 1.21 µM) in [2]; 1.1 mg/L (≈ 1.69 µM) in [3]; 0.73 mg/L (≈ 1.12 µM) in [4]; 0.55 mg/L (≈ 0.843 µM) in experiment [6]; 0.2 mg/L (≈ 0.306 µM) in experiment [9]. In experiment [10], the EC50 came out at 0.49 mg/L (≈ 0.751 µM). The result in experiment [5] and in experiment [7] was inactive. Further, the outcome in experiment [8] and in [11] was Active.
In the case of `C=Cc1c(C)c2cc3nc(c4c5[nH]c(cc6nc(cc1[nH]2)C(C)=C6CC)c(C)c5C(=O)[C@]4(O)C(=O)OC)[C@@H](CCC(=O)O)[C@@H]3C`, the EC50 is 1.2 mg/L (≈ 1.97 µM) in [1]; > 4 mg/L in experiment [2]; 4 mg/L (≈ 6.57 µM) in experiment [3]; > 4 mg/L in experiment [4]; 3 mg/L (≈ 4.93 µM) in experiment [6]; 1.3 mg/L (≈ 2.14 µM) in [9]. In addition, the EC50 in experiment [10] is > 4 mg/L. For the same molecule, the result in experiment [5] and in [7] was inactive. Also, the outcome in [8] and in experiment [11] was Active.
`C=Cc1c(C)c2cc3nc(c4c5[nH]c(cc6nc(cc1[nH]2)C(C)=C6CC)c(C)c5C(=O)[C@]4(O)C(=O)OC)[C@@H](CCC(=O)OC)[C@@H]3C`: the EC50 came to 0.27 mg/L (≈ 0.434 µM) in experiment [1]; 0.4 mg/L (≈ 0.642 µM) in experiment [2]; 0.84 mg/L (≈ 1.35 µM) in experiment [3]; 0.45 mg/L (≈ 0.723 µM) in [4]; 1.9 mg/L (≈ 3.05 µM) in experiment [6]; 0.3 mg/L (≈ 0.482 µM) in [9]. Besides, in experiment [10], the EC50 was 0.47 mg/L (≈ 0.755 µM). Moreover, the outcome in experiment [5] and in experiment [7] was inactive. Besides, the “fold change (FC)” value in experiment [12] is 0.8; in [13] it was 1.1; in experiment [14], >57. Moreover, the result in experiment [8] and in [11] was Active.
In the case of `C=Cc1c(C)c2cc3nc(c4c5[nH]c(cc6nc(cc1[nH]2)C(C)=C6CC)c(C)c5C(=O)[C@]4(O)C(=O)OC)[C@@H](CCC(=O)OC/C=C(\C)CCCC(C)CCCC(C)CCCC(C)C)[C@@H]3C` (stereo not given in full), the EC50 in experiment [1] was 22 mg/L (≈ 24.8 µM); in experiment [2] it was 14 mg/L (≈ 15.8 µM); in [3], 14 mg/L (≈ 15.8 µM); in experiment [4], 8.8 mg/L (≈ 9.92 µM); in [6], 19 mg/L (≈ 21.4 µM); in experiment [9], 12 mg/L (≈ 13.5 µM). For the same molecule, the EC50 in experiment [10] was found to be 15 mg/L (≈ 16.9 µM).
As for `C=Cc1c(C)c2cc3nc(c4c5[nH]c(cc6nc(cc1[nH]2)C(C=O)=C6CC)c(C)c5C(=O)[C@@H]4C(=O)OC)[C@@H](CCC(=O)OC/C=C(\C)CCCC(C)CCCC(C)CCCC(C)C)[C@@H]3C` (stereo not given in full), the outcome in experiment [8] was Active.
Same read-out and setting: the result for `C=Cc1c(C)c2cc3nc(c4c5[nH]c(cc6nc(cc1[nH]2)C(C)=C6CC)c(C)c5C(=O)[C@]4(O)C(=O)OC)[C@@H](CCC(=O)OC/C=C(\C)CCCC(C)CCCC(C)CC(O)CC(C)C)[C@@H]3C` (mixture of isomers) reads “Active”.
For the molecule `COc1cc([C@@H]2c3cc4c(cc3[C@@H](O[C@@H]3O[C@@H]5CO[C@@H](C)O[C@H]5[C@H](O)[C@H]3O)[C@H]3COC(=O)[C@H]23)OCO4)cc(OC)c1O` [ETOPOSIDE], the “fold change (FC)” value in experiment [12] is recorded as 119; in experiment [13], 1; in [14], 153.
As to `C=Cc1c(C)c2cc3nc(c4c5[nH]c(cc6nc(cc1[nH]2)C(C)=C6CC)c(C)c5C(=O)[C@@H]4C(=O)OC)[C@@H](CCC(=O)OC)[C@@H]3C` [METHYL PHEOPHORBIDE A], the EC50 in experiment [1] is 0.26 mg/L (≈ 0.429 µM); in experiment [2], 1 mg/L (≈ 1.65 µM); in experiment [3], 1.2 mg/L (≈ 1.98 µM); in experiment [4], 0.95 mg/L (≈ 1.57 µM); in experiment [6], 0.62 mg/L (≈ 1.02 µM); in experiment [9], 0.23 mg/L (≈ 0.379 µM). Moreover, the EC50 in experiment [10] came out at 0.83 mg/L (≈ 1.37 µM). Further, the outcome in experiment [5] and in experiment [7] was inactive. In addition, the result in experiment [8] and in experiment [11] was Active.
On to `CC(=O)O[C@H]1C(=O)[C@@]2(C)[C@H]([C@H](OC(=O)c3ccccc3)[C@]3(O)C[C@H](OC(=O)[C@H](O)[C@@H](NC(=O)c4ccccc4)c4ccccc4)C(C)=C1C3(C)C)[C@]1(OC(C)=O)CO[C@@H]1C[C@@H]2O` [PACLITAXEL], for which the “fold change (FC)” value in experiment [12] was determined as 1; in experiment [13] it was 1; in [14] it was 15.
Take `C=Cc1c(C)c2cc3nc(c4c5[nH]c(cc6nc(cc1[nH]2)C(C)=C6CC)c(C)c5C(=O)[C@@H]4C(=O)OC)[C@@H](CCC(=O)O)[C@@H]3C` [PHEOPHORBIDE A]: the EC50 in experiment [1] turned out to be 0.48 mg/L (≈ 0.81 µM); in [2] it was 1.5 mg/L (≈ 2.53 µM); in experiment [3], 0.91 mg/L (≈ 1.54 µM); in experiment [4] it was 1.6 mg/L (≈ 2.7 µM); in experiment [6], 0.88 mg/L (≈ 1.48 µM); in experiment [9], 0.46 mg/L (≈ 0.776 µM). Also, in experiment [10], the EC50 came to 1.5 mg/L (≈ 2.53 µM). Moreover, the outcome in experiment [5] and in [7] was inactive. Moreover, the “fold change (FC)” value in experiment [12] was 1; in experiment [13], 1.1; in experiment [14], 0.6. For the same molecule, the outcome in experiment [8] and in experiment [11] was Active.
In the case of `C=Cc1c(C)c2cc3nc(c(C(=O)C(=O)OC)c4[nH]c(cc5nc(cc1[nH]2)C(C)=C5CC)c(C)c4C(=O)OC)[C@@H](CCC(=O)O)[C@@H]3C` [PURPURIN 7 DIMETHYL ESTER], the EC50 amounted to 0.64 mg/L (≈ 1 µM) in experiment [1]; 1.6 mg/L (≈ 2.51 µM) in experiment [2]; 1.1 mg/L (≈ 1.72 µM) in experiment [3]; 1.6 mg/L (≈ 2.51 µM) in [4]; 1.3 mg/L (≈ 2.04 µM) in [6]; 0.7 mg/L (≈ 1.1 µM) in [9]. The EC50 in experiment [10] came out at 1.8 mg/L (≈ 2.82 µM). Further, the result in experiment [5] and in [7] was inactive. Besides, the figures for the “fold change (FC)” value in experiment [12], in experiment [13] and in experiment [14] were 0.7, 1 and 0.5, respectively. The result in experiment [8] and in [11] was Active.
